Reference: ChEMBL document CHEMBL2380276, “Synthesis and antiproliferative evaluation of piperazine-1-carbothiohydrazide derivatives of indolin-2-one” (Bioorg Med Chem Lett, 2013)

Legend:
Assay type in all cases: functional, cell-based
HCT-116 = experiment: Cytotoxicity against human HCT116 cells assessed as growth inhibition after 72 hrs by MTT assay; conditions: HCT-116, 72 h
Summary of the method: (§1)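 MTT proliferation assay; cells exposed 72 h, first screened at 100 μM with ≥50% inhibition versus vehicle-treated cells counted active; active compounds then tested at various concentrations to derive IC50 (concentration giving 50% proliferation inhibition). Sunitinib positive control. Means ± SD of three separate experiments.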

MCF7 = experiment: Cytotoxicity against human MCF7 cells assessed as growth inhibition after 72 hrs by MTT assay; conditions: MCF7, 72 h; summary of the method: as §1
A549 = experiment: Cytotoxicity against human A549 cells assessed as growth inhibition after 72 hrs by MTT assay; conditions: A549, 72 h; summary of the method: as §1

Structure (SMILES)	IC50 (HCT-116) [µM]	IC50 (MCF7) [µM]	IC50 (A549) [µM]
O=C1Nc2ccc(F)cc2/C1=N/NC(=S)N1CCN(c2ccccc2)CC1	12.3	24.3	20.7
O=C1Nc2ccc(Cl)cc2/C1=N/NC(=S)N1CCN(c2ccc([N+](=O)[O-])cc2)CC1	12	20.9	11.8
CCN(CC)CCNC(=O)c1c(C)[nH]c(/C=C2\C(=O)Nc3ccc(F)cc32)c1C [SUNITINIB]	4.71	6.29	2.44
O=C1Nc2cc(Cl)ccc2/C1=N/NC(=S)N1CCN(c2ccccc2)CC1	17.9	23	27.7
O=C1Nc2ccc(Cl)cc2/C1=N/NC(=S)N1CCN(c2ccc(Cl)c(Cl)c2)CC1	5.82	10.8	7.95
O=C1Nc2ccccc2/C1=N/NC(=S)Nc1ccccc1	> 100	> 100	> 100
Cc1ccc2c(c1)/C(=N/NC(=S)N1CCN(c3ccccc3)CC1)C(=O)N2	9.48	14.9	9.88
O=C1Nc2ccc(Cl)cc2/C1=N/NC(=S)N1CCN(c2ccc(F)cc2)CC1	6.35	12.3	8.9
O=C1Nc2ccccc2/C1=N/NC(=S)N1CCN(c2ccccc2)CC1	11.1	24.9	18.6
Cc1ccc(NC(=S)N/N=C2\C(=O)Nc3ccc(Cl)cc32)c(C)c1	> 100	> 100	> 100
O=C1Nc2ccc(Br)cc2/C1=N/NC(=S)N1CCN(c2ccccc2)CC1	10.4	20.5	12.2
COc1ccc2c(c1)/C(=N/NC(=S)N1CCN(c3ccccc3)CC1)C(=O)N2	9.53	14.4	7.52
O=C1Nc2c(Br)cc(Br)cc2/C1=N/NC(=S)N1CCN(c2ccccc2)CC1	6.32	11.6	6.11
O=C1Nc2ccc(Cl)cc2/C1=N/NC(=S)N1CCN(c2ccccc2)CC1	3.49	10.4	7.34
O=C1Nc2ccc(Cl)cc2/C1=N/NC(=S)N1CCN(c2ccccc2[N+](=O)[O-])CC1	4.57	7.49	5.58
O=C1Nc2cccc(Br)c2/C1=N/NC(=S)N1CCN(c2ccccc2)CC1	33.6	40.7	54
Cc1ccc(N2CCN(C(=S)N/N=C3\C(=O)Nc4ccc(Cl)cc43)CC2)c(C)c1	7.18	10.8	3.59
O=C1Nc2cc(Br)ccc2/C1=N/NC(=S)N1CCN(c2ccccc2)CC1	14.5	19.7	15.8
O=C1Nc2ccc([N+](=O)[O-])cc2/C1=N/NC(=S)N1CCN(c2ccccc2)CC1	15.1	23.3	17.9
O=C1Nc2ccc(Cl)cc2/C1=N/NC(=S)N1CCN(c2ccc(F)cc2F)CC1	5.89	20.1	11.4
O=C1Nc2ccc(Cl)cc2/C1=N/NC(=S)N1CCN(c2ccccc2Cl)CC1	4.91	11.7	7.92
O=C1Nc2ccc(Cl)cc2/C1=N/NC(=S)N1CCN(c2ccccc2F)CC1	8.29	15.2	10.5
O=C1Nc2ccc(Cl)cc2/C1=N/NC(=S)N1CCN(c2ccc(Cl)cc2)CC1	5.39	13.1	8.18
Cc1ccc(N2CCN(C(=S)N/N=C3\C(=O)Nc4ccc(Cl)cc43)CC2)cc1	6.39	17.1	10.1
COc1ccc(N2CCN(C(=S)N/N=C3\C(=O)Nc4ccc(Cl)cc43)CC2)cc1	7.74	13.8	7.68
O=C1Nc2cccc(Cl)c2/C1=N/NC(=S)N1CCN(c2ccccc2)CC1	42.1	52.1	55.9
O=C1Nc2ccc(Cl)cc2/C1=N/NC(=S)Nc1ccccc1	30.8	35	33.1
Cc1ccccc1N1CCN(C(=S)N/N=C2\C(=O)Nc3ccc(Cl)cc32)CC1	4.91	10.9	6.52
